Measurements from different studies.
Each line is one published result; the experiments were not run side by side.
Target: cGMP-dependent protein kinase 1 (PRKG1, Homo sapiens, UniProt Q13976)
One construct used (Q13976 1-671): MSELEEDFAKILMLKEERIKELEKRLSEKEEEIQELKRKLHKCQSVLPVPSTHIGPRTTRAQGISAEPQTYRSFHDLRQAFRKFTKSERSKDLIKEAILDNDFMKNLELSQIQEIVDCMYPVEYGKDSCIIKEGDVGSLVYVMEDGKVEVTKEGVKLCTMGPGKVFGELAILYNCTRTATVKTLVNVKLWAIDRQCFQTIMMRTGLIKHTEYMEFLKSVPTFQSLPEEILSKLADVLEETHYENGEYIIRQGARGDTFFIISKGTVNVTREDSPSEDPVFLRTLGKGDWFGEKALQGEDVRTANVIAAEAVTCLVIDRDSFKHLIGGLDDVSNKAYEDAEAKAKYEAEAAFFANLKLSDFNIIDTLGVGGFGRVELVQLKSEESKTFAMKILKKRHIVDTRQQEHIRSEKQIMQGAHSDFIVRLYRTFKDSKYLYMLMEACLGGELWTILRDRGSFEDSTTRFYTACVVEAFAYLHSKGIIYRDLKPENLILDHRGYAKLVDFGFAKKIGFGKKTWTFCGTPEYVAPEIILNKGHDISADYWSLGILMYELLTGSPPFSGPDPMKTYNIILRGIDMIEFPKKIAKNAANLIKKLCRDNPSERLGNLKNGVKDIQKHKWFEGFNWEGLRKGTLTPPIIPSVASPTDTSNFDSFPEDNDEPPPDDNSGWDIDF

Structure (SMILES) | assay | conditions | remaining binding
Cc1c(C(=O)O)cc(-c2ccc(C3CCNCC3)cc2)c2ccc(-c3ccc(C(F)(F)F)cc3)cc12 | binding, competition with immobilised ligand | 1 µM | 97%
Cc1cnc(Nc2ccc(C(=O)N3CCC(N4CCCC4)CC3)cc2)nc1-c1cc2ccccc2s1 | binding, competition with immobilised ligand | 1 µM | 100%
CCN1CCN(Cc2ccc(C(=O)Nc3ccc(C)c(Oc4ccc5c(c4)CC(=O)N5)c3)cc2C(F)(F)F)CC1 | binding, competition with immobilised ligand | 1 µM | 100%
COc1ncc2cc3ccccc3nc2c1C#N | cell-free assay, competition with immobilised ligand | 5 µM | 100%
F[C@@H]1CCN(c2nccc(-c3cnn4ncccc34)n2)C1 | binding | 1 µM | 90%
FC(F)(F)Oc1cccc(-c2cnc3ccc(-c4ccncc4)nn23)c1 | cell-free assay, competition with immobilised ligand | 5 µM | 98%
O=C(c1ccc(Nc2nccc(-c3cc4ccccc4s3)n2)cc1)N1CCC(N2CCCC2)CC1 | binding, competition with immobilised ligand | 1 µM | 100%
CN([C@@H]1CCc2c(CC(=O)O)c3cc(S(C)(=O)=O)ccc3n2C1)S(=O)(=O)c1ccc(F)cc1 | cell-free assay, competition with immobilised ligand | 1 µM | 95%
N[C@@H]1CCN(c2nccc(-c3cnn4ncccc34)n2)C1 | binding | 1 µM | 100%
O=C(Nc1c[nH]nc1C(=O)NC1CCNCC1)c1cc(F)cc(F)c1 | binding, competition with immobilised ligand | 1 µM | 100%
C[C@@H]1CCN(c2nccc(-c3cnn4ncccc34)n2)C1 | binding | 1 µM | 68%
COc1cnc(Nc2cccc(S(N)(=O)=O)c2)nc1N1CCN(c2ccccc2)C(=O)C1 | binding, competition with immobilised ligand | 1 µM | 100%
CC1=C(C#N)[C@@H](c2ccc3[nH]nc(C)c3c2)C(C#N)=C(c2ccc(Cl)cc2)N1 | cell-free assay, competition with immobilised ligand | 1 µM | 86.9%
O=C(c1ccc(Nc2ncc(Cl)c(-c3ccc(Cl)s3)n2)cc1)N1CCC(N2CCCC2)CC1 | binding, competition with immobilised ligand | 1 µM | 100%
COc1cnc(Nc2cccc(S(N)(=O)=O)c2)nc1N1CCN(c2ccccc2)CC1 | binding, competition with immobilised ligand | 1 µM | 100%
CC1CCCN1c1nccc(-c2cnn3ncccc23)n1 (stereo not drawn) | binding | 1 µM | 89%
Cc1c[nH]c2nccc(Oc3c(F)cc(Nc4cc(Cl)nc(N)n4)cc3F)c12 | cell-free assay, competition with immobilised ligand | 0.1 µM | 49%
CN(C)c1nccc(-c2cnn3ncccc23)n1 | binding | 1 µM | 100%
COc1ccc2c(c1)O[C@@H](c1ccc(OC)c(OC)c1)C[C@H]2NC(=O)C1(c2ccc3c(c2)OC(F)(F)O3)CC1 | cell-free assay, competition with immobilised ligand | 1 µM | 100%
CN(C)c1nccc(-c2cnc3ncccn23)n1 | binding | 1 µM | 81%
COc1cc(-c2cn(C3CCc4c(F)cccc4N(CC(F)(F)F)C3=O)nn2)ccc1-n1cnc(C)c1 (stereo not drawn) | cell-free assay, competition with immobilised ligand | 1 µM | 100%
